# ChEMBL document CHEMBL4715835, “Lipidic synthetic alkaloids as SK3 channel modulators. Synthesis and biological evaluation of 2-substituted tetrahydropyridine derivatives with potential anti-metastatic activity” (Eur J Med Chem, 2020)
# Calls of active or inactive are those of the source. The rule behind the calls is not given here.
# Columns and labels:
# MDA-MB-435 [1] = assay: Antimetastatic activity against human MDA-MB-435 cells harboring SK3 shRNA assessed as reduction in cell migration after 24 hrs by […]; format: functional, cell-based
# [2] = Toxicity in human Caco-2 cells assessed as reduction in cell number after 48 hrs by Hoechst 33342 staining based assay
# How it was run: (§1)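 4000 cells per well. Cells exposed 24 h after seeding to 6 concentrations ([…]) for 48 h. They were then fixed in cold 90% ethanol/5% acetic acid for 20 min and nuclei stained with Hoechst 33342. Plates imaged on a high-content reader. IC₅₀ calculated; normal diploid skin fibroblasts served as control cells.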
# MDA-MB-435 [3] = assay: Effect on calcium influx in human MDA-MB-435 cells harboring siRNA and siOrai1 at 1 uM measured after 1 hr by Fura2-AM dye based fluorescence assay; format: functional, cell-based
# How it was run: (§2)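 Constitutive Ca²⁺ entry in MDA-MB-435s shRD or shSK3 cells, measured 48 h after transfection with 30 nM siOrai1 or siCTL. Cells were treated 1 h with compound and loaded with Fura2-AM for 45 min at 37 °C. They were then resuspended in Ca²⁺-free solution for 20 s before 2 mM CaCl₂ was added. Emission read at 510 nm with 340/380 nm excitation. Steady-state signal normalized to control. Three experiments in triplicate.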
# [4] = biological target: Small conductance calcium-activated potassium channel protein 3 (Homo sapiens) (UniProt Q9UGI6); assay: Inhibition of SK3 in human MDA-MB-435 cells harboring SK3 shRNA assessed as reduction in Ca2+ influx at 1 uM measured after 1 hr by Fura2-AM dye based fluorescence assay; format: cell-based; how it was run: as §2
# MDA-MB-435 [5] = assay: Antimetastatic activity against human MDA-MB-435 cells harboring shRNA assessed as reduction in cell migration at 0.3 to 3 uM after 24 hrs by […]; format: functional, cell-based; conditions: dose 0.3-3 µM
# MDA-MB-435 [6] = assay: Antimetastatic activity against human MDA-MB-435 cells harboring shRNA assessed as reduction in cell migration at 3 uM after 24 hrs by […] relative to control; format: functional; parameters: scale not given: the % may be the effect or the level left
# [7] = Toxicity in human HCT-116 cells assessed as reduction in cell number after 48 hrs by Hoechst 33342 staining based assay; how it was run: as §1
# MDA-MB-435 [8] = assay: Toxicity in human MDA-MB-435 cells assessed as mortality at 1 uM measured after 24 hrs by MTT assay relative to control; format: cell-based; conditions: mda-mb-435, 24 h
# How it was run: (§3)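 MTT viability assay: about 4 × 10⁴ MDA-MB-435s cells seeded in triplicate with the molecules (tested series 100 nM, 300 nM, 1 µM, 3 µM, 10 µM) and kept 24 h at 37 °C. Medium was then removed and cells incubated 45 min at 37 °C with tetrazolium salt, which viable cells reduce to formazan. Results given as % mortality.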
# [9] = Toxicity in human skin fibroblasts assessed as reduction in cell number after 48 hrs by Hoechst 33342 staining based assay; format: tissue-based, Fibroblast; how it was run: as §1
# [10] = biological target: Small conductance calcium-activated potassium channel protein 3 (Homo sapiens) (UniProt Q9UGI6); assay: Inhibition of SK3 (unknown origin) expressed in HEK293 cells assessed as reduction in channel current at 10 uM with 0 mV holding potential in presence of -apamin by patch clamp electrophysiological method; format: cell-based
# How it was run: (§4)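 Patch clamp on HEK-293 cells stably expressing SK3 (lentiviral). Compound added acutely; DMSO/methanol was the vehicle, and runs with or without apamin. Ramp from −80 to +80 mV, holding at 0 mV, 500 ms ramps at 4 s intervals. Current analyzed at 0 mV to minimize chloride currents, followed as a time course. Pipette solution adjusted to pH 7.2 with KOH.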
# [11] = Toxicity in human MDA-MB-231 cells assessed as reduction in cell number after 48 hrs by Hoechst 33342 staining based assay; how it was run: as §1
# [12] = Toxicity in human Huh-7 cells assessed as reduction in cell number after 48 hrs by Hoechst 33342 staining based assay; how it was run: as §1
# [13] = Toxicity in human MCF7 cells assessed as reduction in cell number after 48 hrs by Hoechst 33342 staining based assay; how it was run: as §1
# MDA-MB-435 [14] = assay: Inhibition of SK3/Orai1 in human MDA-MB-435 cells harboring SK3 shRNA assessed as reduction in Ca2+ influx at 1 uM measured after 1 hr by Fura2-AM dye based fluorescence assay; format: cell-based; how it was run: as §2
# MDA-MB-435 [15] = assay: Toxicity in human MDA-MB-435 cells assessed as mortality at 10 uM measured after 24 hrs by MTT assay relative to control; format: cell-based; conditions: mda-mb-435, 24 h; how it was run: as §3
# MDA-MB-435 [16] = assay: Effect on calcium influx in human MDA-MB-435 cells harboring siRNA and siCTL at 1 uM measured after 1 hr by Fura2-AM dye based fluorescence assay; format: functional, cell-based; how it was run: as §2
# [17] = Toxicity in human NCI-H727 cells assessed as reduction in cell number after 48 hrs by Hoechst 33342 staining based assay; how it was run: as §1
# [18] = biological target: Small conductance calcium-activated potassium channel protein 3 (Homo sapiens) (UniProt Q9UGI6); assay: Inhibition of SK3 (unknown origin) expressed in HEK293 cells assessed as reduction in channel current at 10 uM with 0 mV holding potential by patch clamp electrophysiological method; format: cell-based; how it was run: as §4
# [19] = Toxicity in human PC-3 cells assessed as reduction in cell number after 48 hrs by Hoechst 33342 staining based assay; how it was run: as §1
# [20] = biological target: Small conductance calcium-activated potassium channel protein 3 (Homo sapiens) (UniProt Q9UGI6); assay: Inhibition of SK3 (unknown origin) expressed in HEK293 cells assessed as reduction in channel current at 10 uM with 0 mV holding potential measured within 100 secs by patch clamp electrophysiological method relative to control; format: cell-based; conditions: time 100.0 sec; how it was run: as §4
# MDA-MB-435 [21] = assay: Antimetastatic activity against human MDA-MB-435 cells assessed as reduction in cell migration at 1 uM after 24 hrs by […] relative to control; format: functional; parameters: scale not given: the % may be the effect or the level left
# MDA-MB-435 [22] = assay: Toxicity in human MDA-MB-435 cells assessed as mortality at 3 uM measured after 24 hrs by MTT assay relative to control; format: cell-based; conditions: mda-mb-435, 24 h; how it was run: as §3
# [23] = biological target: Small conductance calcium-activated potassium channel protein 3 (Homo sapiens) (UniProt Q9UGI6); assay: Inhibition of SK3 (unknown origin) expressed in HEK293 cells assessed as reduction in channel current at 2 uM with 0 mV holding potential measured within 10 secs by patch clamp electrophysiological method relative to control; format: cell-based; conditions: time 10.0 sec; how it was run: as §4
# MDA-MB-435 [24] = assay: Antimetastatic activity against human MDA-MB-435 cells harboring shRNA assessed as reduction in cell migration at 100 to 300 nM after 24 hrs […]; format: functional, cell-based; conditions: dose 100-300 nM
# MDA-MB-435 [25] = assay: Inhibition of SK3/Orai1 in human MDA-MB-435 cells harboring SK3 shRNA assessed as reduction in Ca2+ influx at 300 nM measured after 1 hr by Fura2-AM dye based fluorescence assay relative to control; format: cell-based; how it was run: as §2
# MDA-MB-435 [26] = assay: Effect on calcium influx in human MDA-MB-435 cells harboring siRNA and siOrai1 at 300 nM measured after 1 hr by Fura2-AM dye based fluorescence assay; format: functional, cell-based; how it was run: as §2
# [27] = biological target: Small conductance calcium-activated potassium channel protein 3 (Homo sapiens) (UniProt Q9UGI6); assay: Inhibition of SK3 in human MDA-MB-435 cells harboring SK3 shRNA assessed as reduction in Ca2+ influx at 300 nM measured after 1 hr by Fura2-AM dye based fluorescence assay; format: cell-based; how it was run: as §2
# [28] = biological target: Small conductance calcium-activated potassium channel protein 3 (Homo sapiens) (UniProt Q9UGI6); assay: Inhibition of SK3 (unknown origin) expressed in HEK293 cells assessed as reduction in channel current at 2 uM with 0 mV holding potential in presence of -apamin by patch clamp electrophysiological method; format: cell-based; how it was run: as §4
# [29] = biological target: ORAI1/STIM1 (Homo sapiens) (UniProt Q96D31+Q13586); assay: Inhibition of STIM1/Orai1 (unknown origin) expressed in HEK293 cells assessed as reduction in Ca2+-release activated Ca2+ entry current at 2 uM by whole cell patch clamp electrophysiological method; format: cell-based
# MDA-MB-435 [30] = assay: Antimetastatic activity against human MDA-MB-435 cells assessed as reduction in cell migration at 100 to 300 nM after 24 hrs by crystal violet staining based assay relative to control; parameters: scale not given: the % may be the effect or the level left; conditions: dose 100-300 nM
# [31] = biological target: Small conductance calcium-activated potassium channel protein 3 (Homo sapiens) (UniProt Q9UGI6); assay: Inhibition of SK3 (unknown origin) expressed in HEK293 cells assessed as reduction in channel current at 2 uM with 0 mV holding potential by patch clamp electrophysiological method; format: cell-based; how it was run: as §4
# MDA-MB-435 [32] = assay: Effect on calcium influx in human MDA-MB-435 cells harboring siRNA and siCTL at 300 nM measured after 1 hr by Fura2-AM dye based fluorescence assay; format: functional, cell-based; how it was run: as §2
# Chain of Small conductance calcium-activated potassium channel protein 3 (Homo sapiens) (Q9UGI6 whole entry): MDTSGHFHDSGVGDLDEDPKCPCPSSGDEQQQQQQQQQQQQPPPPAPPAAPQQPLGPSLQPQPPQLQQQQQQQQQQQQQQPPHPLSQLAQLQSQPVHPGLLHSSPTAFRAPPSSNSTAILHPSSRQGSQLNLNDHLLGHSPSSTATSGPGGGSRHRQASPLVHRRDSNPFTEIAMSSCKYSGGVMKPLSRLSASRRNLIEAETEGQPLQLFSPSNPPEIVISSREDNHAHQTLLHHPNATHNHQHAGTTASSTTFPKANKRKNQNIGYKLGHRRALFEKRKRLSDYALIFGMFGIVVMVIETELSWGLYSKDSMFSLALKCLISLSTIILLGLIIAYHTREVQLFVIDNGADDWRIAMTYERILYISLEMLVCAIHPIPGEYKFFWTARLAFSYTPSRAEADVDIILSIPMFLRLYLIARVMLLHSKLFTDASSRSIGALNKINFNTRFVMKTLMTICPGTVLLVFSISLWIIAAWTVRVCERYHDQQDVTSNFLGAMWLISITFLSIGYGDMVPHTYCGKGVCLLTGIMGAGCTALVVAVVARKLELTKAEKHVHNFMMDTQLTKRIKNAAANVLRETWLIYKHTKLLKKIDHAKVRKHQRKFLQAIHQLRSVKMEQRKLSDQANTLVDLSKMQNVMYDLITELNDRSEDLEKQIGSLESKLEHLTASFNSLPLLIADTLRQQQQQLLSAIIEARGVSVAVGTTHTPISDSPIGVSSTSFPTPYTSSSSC
# Chain of ORAI1/STIM1 (Homo sapiens) (Q13586 23-685 partner limits assumed): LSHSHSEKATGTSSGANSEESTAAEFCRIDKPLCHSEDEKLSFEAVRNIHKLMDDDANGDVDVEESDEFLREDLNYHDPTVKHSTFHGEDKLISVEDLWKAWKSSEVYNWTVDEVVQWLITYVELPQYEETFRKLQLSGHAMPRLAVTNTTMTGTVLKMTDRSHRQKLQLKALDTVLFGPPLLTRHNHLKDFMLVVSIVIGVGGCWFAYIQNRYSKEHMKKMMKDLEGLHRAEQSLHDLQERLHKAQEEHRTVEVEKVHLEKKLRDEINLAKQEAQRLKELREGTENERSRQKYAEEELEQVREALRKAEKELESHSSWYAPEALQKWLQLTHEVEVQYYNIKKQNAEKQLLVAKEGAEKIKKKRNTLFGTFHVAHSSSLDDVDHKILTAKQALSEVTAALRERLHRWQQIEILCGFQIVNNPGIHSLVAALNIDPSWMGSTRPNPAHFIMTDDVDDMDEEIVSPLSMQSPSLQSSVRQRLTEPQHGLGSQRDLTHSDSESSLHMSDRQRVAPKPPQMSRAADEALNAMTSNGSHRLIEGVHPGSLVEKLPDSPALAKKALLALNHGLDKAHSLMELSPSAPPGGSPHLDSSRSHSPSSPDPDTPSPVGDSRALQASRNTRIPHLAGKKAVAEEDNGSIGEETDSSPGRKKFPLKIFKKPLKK
# Chain of ORAI1/STIM1 (Homo sapiens) (Q96D31 whole entry): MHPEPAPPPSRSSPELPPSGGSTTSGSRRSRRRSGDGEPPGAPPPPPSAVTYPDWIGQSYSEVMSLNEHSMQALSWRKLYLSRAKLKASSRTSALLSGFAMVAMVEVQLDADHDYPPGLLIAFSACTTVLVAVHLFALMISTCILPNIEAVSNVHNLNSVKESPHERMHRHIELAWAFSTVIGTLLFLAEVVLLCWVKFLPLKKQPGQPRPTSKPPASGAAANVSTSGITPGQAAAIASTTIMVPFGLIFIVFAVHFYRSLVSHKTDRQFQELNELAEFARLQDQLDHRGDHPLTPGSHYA
Structure (SMILES),IC50 at 48 h [2] [µM],IC50 at 48 h [7] [µM],mortality (MDA-MB-435 [8]) [%],IC50 at 48 h [9] [µM],IC50 at 48 h [11] [µM],IC50 at 48 h [12] [µM],IC50 at 48 h [13] [µM],mortality (MDA-MB-435 [15]) [%],IC50 at 48 h [17] [µM],IC50 at 48 h [19] [µM],Activity (MDA-MB-435 [21]),mortality (MDA-MB-435 [22]) [%],further results
CCCCCCCC/C=C\CCCCCCC[C@H](C[C@@H]1C=CCCN1C)OC(C)=O,9,9,0,13,10,10,15,70,19,8,40%,,Activity (MDA-MB-435 [1]): Dose-dependent effect; Activity (MDA-MB-435 [3]): inactive; inhibition [4]: inactive; Activity (MDA-MB-435 [5]): inactive; Activity (MDA-MB-435 [6]): <=40%; inhibition [10]: Active; inhibition (MDA-MB-435 [14]): Active; Activity (MDA-MB-435 [16]): inactive; inhibition [18]: 70%; inhibition [20]: 50%
CCCCCCCC/C=C\CCCCCCC[C@H](O)C[C@@H]1C=CCCN1C,6,15,30,25,14,24,18,,> 25,19,,40,
CCCCCCCCCCCCCCCCCCC[C@H](O)C[C@@H]1C=CCCN1C,14,> 25,30,> 25,> 25,> 25,> 25,,> 25,> 25,,30,
CCCCCCCC/C=C\CCCCCCC[C@@H](O)C[C@@H]1C=CCCN1C,8,10,30,9,8,10,10,,9,7,,80,
CCCCCCCCCCCCCCCCC[C@H](O)C[C@@H]1C=CCCN1C,16,> 25,0,> 25,> 25,> 25,> 25,0,> 25,> 25,<=60%,,inhibition [23]: 50%; Activity (MDA-MB-435 [24]): inactive; inhibition (MDA-MB-435 [25]): < 40%; Activity (MDA-MB-435 [26]): inactive; inhibition [27]: inactive; inhibition [28]: Active; inhibition [29]: inactive; Activity (MDA-MB-435 [30]): <=60%; inhibition [31]: 90%; Activity (MDA-MB-435 [32]): inactive
